Measured values of several laboratories.
Compare with care: the assays were run in different laboratories.
Target: Tyrosine-protein kinase receptor UFO (AXL, Homo sapiens, UniProt P30530)
Sequence (P30530 1-894, as in one of the studies): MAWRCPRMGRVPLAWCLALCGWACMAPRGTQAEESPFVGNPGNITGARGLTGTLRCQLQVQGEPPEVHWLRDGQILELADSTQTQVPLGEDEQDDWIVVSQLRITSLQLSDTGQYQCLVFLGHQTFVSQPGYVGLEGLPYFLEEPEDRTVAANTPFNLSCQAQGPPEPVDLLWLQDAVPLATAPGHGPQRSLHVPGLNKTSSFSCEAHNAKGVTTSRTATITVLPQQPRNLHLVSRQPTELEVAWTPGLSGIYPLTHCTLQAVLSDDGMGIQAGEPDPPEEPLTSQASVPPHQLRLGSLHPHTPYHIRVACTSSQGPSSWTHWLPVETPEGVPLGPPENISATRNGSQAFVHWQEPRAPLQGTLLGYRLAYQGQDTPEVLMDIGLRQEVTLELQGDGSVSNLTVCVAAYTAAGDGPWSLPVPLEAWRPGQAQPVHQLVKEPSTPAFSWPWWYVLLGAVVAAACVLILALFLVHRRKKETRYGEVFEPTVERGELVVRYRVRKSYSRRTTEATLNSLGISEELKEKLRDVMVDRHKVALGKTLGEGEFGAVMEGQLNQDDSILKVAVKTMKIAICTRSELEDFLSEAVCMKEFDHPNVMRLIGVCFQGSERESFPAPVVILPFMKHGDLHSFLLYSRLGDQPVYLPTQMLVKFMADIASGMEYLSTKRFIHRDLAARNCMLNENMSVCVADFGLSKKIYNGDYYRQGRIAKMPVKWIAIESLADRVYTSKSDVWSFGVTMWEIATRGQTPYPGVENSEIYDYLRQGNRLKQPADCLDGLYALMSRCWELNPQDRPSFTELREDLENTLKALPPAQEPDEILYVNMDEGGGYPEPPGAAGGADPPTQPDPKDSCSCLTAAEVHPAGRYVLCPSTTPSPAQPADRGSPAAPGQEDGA

NS(=O)(=O)c1cc(NC(=O)C2(c3ccccc3Cl)CC2)ccc1Oc1cccc(Cl)c1  remaining binding (cell-free assay, competition with immobilised ligand; 1 µM): 89%
O=C(NCCCN1CCOCC1)c1ccc(Nc2nccc(-c3cc4ccccc4s3)n2)cc1  remaining binding (binding, competition with immobilised ligand; 1 µM): 38%
COc1cnc(Nc2cccc(S(N)(=O)=O)c2)nc1N1CCN(c2ccccc2)C(=O)C1  remaining binding (binding, competition with immobilised ligand; 1 µM): 94%
COc1ncc2cc3ccccc3nc2c1C#N  remaining binding (cell-free assay, competition with immobilised ligand; 5 µM): 92%
C[C@@H]1CCN(c2nccc(-c3cnn4ncccc34)n2)C1  remaining binding (binding; 1 µM): 86%
CCc1ccccc1C(=O)Nc1n[nH]c2c(C)c(F)c(C3C(C#N)=C(C)N(C)C(C)=C3C#N)cc12  remaining binding (binding, competition with immobilised ligand; 1 µM): 100%
O=C(NCC1CCOCC1)c1n[nH]cc1NC(=O)c1c(F)cccc1F  remaining binding (binding, competition with immobilised ligand; 1 µM): 91%
COc1ccnn2ncc(-c3ccnc(N(C)C)n3)c12  remaining binding (binding; 1 µM): 100%
COc1cnc(Nc2cccc(S(N)(=O)=O)c2)nc1N1CCN(c2ccccc2)CC1  remaining binding (binding, competition with immobilised ligand; 1 µM): 68%
F[C@@H]1CCN(c2nccc(-c3cnn4ncccc34)n2)C1  remaining binding (binding; 1 µM): 87%
COc1cccc(CNC(=O)c2nc3scc(COCc4ccc(C(=O)O)cc4)c3c(=O)[nH]2)c1  remaining binding (cell-free assay, competition with immobilised ligand; 1 µM): 84.2%
CC(C)(C)c1ccc(-c2nc(CBr)nn2-c2cccc(O)c2)cc1  remaining binding (cell-free assay, competition with immobilised ligand; 10 µM): 84%
CN(C)c1nccc(-c2cnn3ncccc23)n1  remaining binding (binding; 1 µM): 100%
O=C(c1ccc(Nc2ncc(Cl)c(-c3ccc(Cl)s3)n2)cc1)N1CCC(N2CCCC2)CC1  remaining binding (binding, competition with immobilised ligand; 1 µM): 28%
C=CC(=O)N1CCC(C(=O)NCC(=O)N2CCN(c3nc(-c4cnc(N)nc4C(F)F)nc(N4CCOCC4)n3)CC2)CC1  remaining binding (binding, competition with immobilised ligand; 1 µM): 97%
FC(F)(F)Oc1cccc(-c2cnc3ccc(-c4ccncc4)nn23)c1  remaining binding (cell-free assay, competition with immobilised ligand; 5 µM): 74%
CCOC(=O)c1cc2cc(-c3cc(C(=O)NCc4ccc(C(=O)O)cc4)nn3C)ccc2[nH]1  remaining binding (cell-free assay, competition with immobilised ligand; 0.1 µM): 89%
Cc1cnc(Nc2ccc(C(=O)N3CCC(N4CCCC4)CC3)cc2)nc1-c1cc2ccccc2s1  remaining binding (binding, competition with immobilised ligand; 1 µM): 1%
c1ccc(N2CCN(Cc3nc4ccccc4[nH]3)CC2)nc1  remaining binding (binding, competition with immobilised ligand; 1 µM): 100%
CN(c1nccc(-c2cnn3ncccc23)n1)C1CC1  remaining binding (binding; 1 µM): 78%
CC(=O)N1CCC(c2ccc(C(=O)NC3=NCCN3)cc2C(F)(F)F)CC1  remaining binding (cell-free assay, competition with immobilised ligand; 1 µM): 100%
N[C@H]1CCN(c2nccc(-c3cnn4ncccc34)n2)C1  remaining binding (binding; 1 µM): 97%
C[C@H](c1ccc(F)cc1)N(Cc1cccc(C(=O)O)c1)C(=O)c1cnc2ccccc2c1  remaining binding (cell-free assay, competition with immobilised ligand; 1 µM): 100%
C[C@@H]1CN(c2ccc3ncc(-c4ccc5[nH]nc(C6CC6)c5c4)n3n2)C[C@H](C)O1  remaining binding (binding, competition with immobilised ligand; 50 nM): 95%
